Assay results collected from several papers.
Each line is one published result; the experiments were not run side by side.
CDK2: Cyclin-dependent kinase 2 (CDK2, Homo sapiens, UniProt P24941)
CDK2 with cyclin E: Cyclin-dependent kinase 2, with cyclin E (CDK2, Homo sapiens, UniProt P24941)
CDK2 with cyclin A: Cyclin-dependent kinase 2, with cyclin A (CDK2, Homo sapiens, UniProt P24941)

`CC1(C)NC(=O)c2[nH]c3c(Cl)c(Cl)ccc3c2C1C#N` (stereo not drawn) has a ΔTm of -0.3 °C (CDK2; thermal stability; DSF; 10 µM).
For `COc1cc2c(cc1OC)-c1[nH]nc(Nc3cccc(F)c3)c1C2`, the remaining signal was 88.6% (CDK2 with cyclin E; cell-free assay; 0.5 µM).
The ΔTm of `CCC1(CC)NC(=O)c2c(c3ccc(Cl)c(Cl)c3n2C)C1C#N` (stereo not drawn) is reported as -0.4 °C (CDK2; thermal stability; DSF; 10 µM).
With `O=C1Cc2c([nH]c3ccc(Br)cc23)-c2ccccc2N1` the remaining signal was 51.9% (CDK2 with cyclin E; cell-free assay; 0.5 µM).
For `C[C@H](c1ccnc(Nc2nc3ccc(-c4cc(N(C)C)ncn4)cc3[nH]2)c1)N1CCN(C(=O)CC(F)(F)F)CC1`, the remaining binding was 100% (CDK2; cell-free assay; competition with immobilised ligand; 0.1 µM).
`Cc1cc(NC(=O)c2cccc3cc(-c4cccc5[nH]nc(N)c45)ccc23)ccc1F` has an activity vs control of 103% (CDK2 with cyclin E; enzyme activity; inhibitor; 0.1 µM).
With `Cc1nc(N2CC[C@@H](O)C2)ncc1-c1cc(C(F)(F)F)cc2[nH]ncc12` the remaining binding was 94% (CDK2; binding; competition with immobilised ligand; 1 µM).
`Cn1c2c(c3ccc(Cl)c(Cl)c31)C(C#N)C1(CCOCC1)NC2=O` (stereo not drawn) gave a ΔTm of 0 °C (CDK2; thermal stability; DSF; 10 µM).
The remaining signal of `N#Cc1c(NC(=O)c2cccc3ccccc23)sc2c1CCCC2` is reported as 89.1% (CDK2 with cyclin E; cell-free assay; 0.5 µM).
`FC(F)(F)Oc1cccc(-c2cnc3ccc(-c4ccncc4)nn23)c1` gave an activity vs control of 10% (CDK2 with cyclin A; enzyme activity; inhibitor; radiometric; 5 µM).
For `CSc1cccnc1N1CCN(Cc2nc3ccccc3[nH]2)CC1`, the remaining binding was 95% (CDK2; cell-free assay; competition with immobilised ligand; 1 µM).
`CC(C)(O)[C@H]1CC[C@H](Nc2ccc3ncc(-c4cccc(C(F)(F)F)c4)n3n2)CC1` has a remaining activity of 78.5% (Cyclin-dependent kinase 2, with cyclin A1 (CDK2, Homo sapiens, UniProt P24941); enzyme activity; inhibitor; 1 µM).
For `Cc1ccc(C(=O)NCc2ccsc2)cc1C#Cc1cn(C(C)C)c2ncnc(N)c12`, the activity vs control was 94% (CDK2 with cyclin A; enzyme activity; inhibitor; 1 µM).
With `CS(=O)(=O)c1cc(C2(NC(=O)c3cncc4c3cnn4-c3ccc(F)cc3)CC2)ccn1` the remaining binding was 94% (CDK2; cell-free assay; competition with immobilised ligand; 1 µM).
The ΔTm of `Cn1c2c(c3ccccc31)C(C#N)C(C)(C)NC2=O` (stereo not drawn) is reported as -0.1 °C (CDK2; thermal stability; DSF; 10 µM).
`Cc1cc(-n2nc(Cc3cc(F)cc(C(F)(F)F)c3)nc2C)ccc1C(N)=O` has a remaining binding of 100% (CDK2; cell-free assay; competition with immobilised ligand; 1 µM).
`O=C(Nc1cnn(-c2csc(C(=O)NC3COC3)c2)c1)Nc1c(F)cccc1Cl` gave a remaining activity of 98.9% (Cyclin-dependent kinase 2, with cyclin E2 (CDK2, Homo sapiens, UniProt P24941); enzyme activity; inhibitor; 5 µM).
The remaining signal of `Cc1ccc(NC(=O)c2ccc(C)c(C(F)(F)F)c2)cc1C#Cc1nn(C2CCC(O)CC2)c2ncnc(N)c12` (stereo not drawn) is reported as 102% (CDK2 with cyclin E; cell-free assay; 10 µM).
`Cc1sc(C(=O)NC2COC2)cc1-n1cc(NC(=O)Nc2c(F)cccc2Cl)cn1` has a remaining activity of 105% (Cyclin-dependent kinase 2, with cyclin O (CDK2, Homo sapiens, UniProt P24941); enzyme activity; inhibitor; 10 µM).
The remaining binding of `Cc1c[nH]c2nccc(Oc3c(F)cc(Nc4cc(Cl)nc(N)n4)cc3F)c12` is reported as 99% (CDK2; cell-free assay; competition with immobilised ligand; 0.1 µM).
For `Cn1c2c(c3ccc(Cl)c(Cl)c31)C(C#N)C1(CCCC1)NC2=O` (stereo not drawn), the ΔTm was -0.5 °C (CDK2; thermal stability; DSF; 10 µM).
`O=C1Cc2c([nH]c3ccc([N+](=O)[O-])cc23)-c2ccccc2N1` gave a remaining signal of 8.37% (CDK2 with cyclin A; cell-free assay; 0.5 µM).
The ΔTm of `Cn1c2c(Cl)c(Cl)ccc2c2cc(N)[nH]c(=O)c21` is reported as 2.2 °C (CDK2; thermal stability; DSF; 10 µM).
The activity vs control of `CC(C)c1ccc(NC(=O)c2cccs2)c(-c2nc3ccccc3[nH]c2=O)c1` is reported as 96% (CDK2 with cyclin A; enzyme activity; inhibitor; 1 µM).
`O=C1NC(=O)c2cc(Nc3ccc(F)cc3)c(Nc3ccc(F)cc3)cc21` has a remaining signal of 95.3% (CDK2 with cyclin A; cell-free assay; 0.5 µM).
`Nc1ncnc2occ(-c3ccc(NC(=O)Nc4cc(C(F)(F)F)ccc4F)cc3)c12` gave a remaining signal of 0.1% (CDK2; cell-free assay; inhibitor; 20 µM).
With `C[C@H](NC(=O)c1cnc2n1[C@](C)(Cc1ccc(C#N)cc1)C(=O)N2c1cc(Cl)c(F)c(Cl)c1)C(=O)NC1(c2ccccn2)CC1` the remaining binding was 100% (CDK2; cell-free assay; competition with immobilised ligand; 1 µM).
`CC(C)[C@H](CO)Nc1nc(Nc2cccc(Cl)c2)c2ncn(C(C)C)c2n1` has a remaining signal of 9.88% (CDK2 with cyclin E; cell-free assay; 0.5 µM).
With `CCC(=O)N[C@@H]1CC[C@H](C(=O)N(C)c2ccc(-c3nc4ccccc4o3)cc2)C1` the remaining binding was 100% (CDK2; cell-free assay; competition with immobilised ligand; 1 µM).
`COc1cc2c(Nc3ccc(Br)cc3F)ncnc2cc1OCC1CCN(C)CC1` gave a remaining signal of 101% (CDK2 with cyclin E; cell-free assay; 0.5 µM).
With `O=C(Nc1cnn(-c2csc(C(=O)NC3COC3)c2)c1)Nc1ccccc1Cl` the remaining activity was 93.6% (CDK2 with cyclin A; enzyme activity; inhibitor; 5 µM).
`CS(=O)(=O)CCNCc1ccc(-c2ccc3ncnc(Nc4ccc(OCc5cccc(F)c5)c(Cl)c4)c3c2)o1` has a remaining signal of 94.5% (CDK2 with cyclin A; cell-free assay; 0.5 µM).
`CN1CCC2(CC1)NC(=O)c1c(c3ccc(Cl)c(Cl)c3n1C)C2C#N` (racemic) has a ΔTm of 0.1 °C (CDK2; thermal stability; DSF; 10 µM).
